# Tested on: U2OS
# Experiment: Multiplex assay against U2OS
# Type: toxicity, cell-based
# Conditions: human
# In short: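 Per cents of healthy-nucleus cells form the tubulin, mitochondrial-mass and membrane-permeability phenotype values. Live cells were stained at seeding with Hoechst33342, BioTracker Green Microtubule Cytoskeleton Dye, MitoTracker Red and Annexin V Alexa Fluor 680. After compound addition they were imaged on a CQ1 microscope at 37°C and 5% CO2, and CellPathfinder machine-learning gating split them into Hoechst high-intensity objects or normal cells, normal cells into healthy, pyknosed or fragmented nuclei, and pyknosed cells into mitotic or apoptotic.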
# [1] = 12 h, 1 µM, compound concentration 1 uM, replicate 1
# [2] = 12 h, 1 µM, compound concentration 1 uM, replicate 2
# [3] = 12 h, 10 µM, compound concentration 10 uM, replicate 1
# [4] = 12 h, 10 µM, compound concentration 10 uM, replicate 2
# [5] = 24 h, 1 µM, compound concentration 1 uM, replicate 1
# [6] = 24 h, 1 µM, compound concentration 1 uM, replicate 2
# [7] = 24 h, 10 µM, compound concentration 10 uM, replicate 1
# [8] = 24 h, 10 µM, compound concentration 10 uM, replicate 2
# [9] = 48 h, 1 µM, compound concentration 1 uM, replicate 1
# [10] = 48 h, 1 µM, compound concentration 1 uM, replicate 2
# [11] = 48 h, 10 µM, compound concentration 10 uM, replicate 1
# [12] = 48 h, 10 µM, compound concentration 10 uM, replicate 2
smiles,measurement,setting,value
S=C(NCCCc1c[nH]cn1)NCCCN(Cc1ccc(Cl)c(Cl)c1)c1ccc(Br)cn1,Population Apoptotic (%),[1],56%
same,Population Fragmented Nuclei (%),[1],9%
same,Population Healthy Nuclei (%),[1],76%
same,Population Hoechst High Intensity Objects (%),[1],9%
same,Population Membrane Permeable-Phenotype (%),[1],7%
same,Population Mitochondria Different-Phenotype (%),[1],31%
same,Population Mitotic Cells (%),[1],43%
same,Population Normal (%),[1],90%
same,Population Pyknosed Nuclei (%),[1],13%
same,Population Tubulin-Different-Phenotype (%),[1],32%
same,Total Cell Count,[1],193
same,Population Apoptotic (%),[2],0%
same,Population Fragmented Nuclei (%),[2],17%
same,Population Healthy Nuclei (%),[2],82%
same,Population Hoechst High Intensity Objects (%),[2],15%
same,Population Membrane Permeable-Phenotype (%),[2],8%
same,Population Mitochondria Different-Phenotype (%),[2],8%
same,Population Mitotic Cells (%),[2],0%
same,Population Normal (%),[2],84%
same,Population Pyknosed Nuclei (%),[2],0%
same,Population Tubulin-Different-Phenotype (%),[2],4%
same,Total Cell Count,[2],79
same,Population Apoptotic (%),[3],88%
same,Population Fragmented Nuclei (%),[3],47%
same,Population Healthy Nuclei (%),[3],4%
same,Population Hoechst High Intensity Objects (%),[3],15%
same,Population Mitotic Cells (%),[3],11%
same,Population Normal (%),[3],84%
same,Population Pyknosed Nuclei (%),[3],48%
same,Total Cell Count,[3],133
same,Population Apoptotic (%),[4],93%
same,Population Fragmented Nuclei (%),[4],25%
same,Population Healthy Nuclei (%),[4],2%
same,Population Hoechst High Intensity Objects (%),[4],11%
same,Population Membrane Permeable-Phenotype (%),[4],100%
same,Population Mitochondria Different-Phenotype (%),[4],100%
same,Population Mitotic Cells (%),[4],6%
same,Population Normal (%),[4],88%
same,Population Pyknosed Nuclei (%),[4],72%
same,Population Tubulin-Different-Phenotype (%),[4],100%
same,Total Cell Count,[4],33
same,Population Apoptotic (%),[5],66%
same,Population Fragmented Nuclei (%),[5],10%
same,Population Healthy Nuclei (%),[5],76%
same,Population Hoechst High Intensity Objects (%),[5],6%
same,Population Membrane Permeable-Phenotype (%),[5],6%
same,Population Mitochondria Different-Phenotype (%),[5],10%
same,Population Mitotic Cells (%),[5],33%
same,Population Normal (%),[5],93%
same,Population Pyknosed Nuclei (%),[5],12%
same,Population Tubulin-Different-Phenotype (%),[5],14%
same,Total Cell Count,[5],199
same,Population Apoptotic (%),[6],0%
same,Population Fragmented Nuclei (%),[6],19%
same,Population Healthy Nuclei (%),[6],80%
same,Population Hoechst High Intensity Objects (%),[6],8%
same,Population Membrane Permeable-Phenotype (%),[6],16%
same,Population Mitochondria Different-Phenotype (%),[6],8%
same,Population Mitotic Cells (%),[6],0%
same,Population Normal (%),[6],91%
same,Population Pyknosed Nuclei (%),[6],0%
same,Population Tubulin-Different-Phenotype (%),[6],20%
same,Total Cell Count,[6],79
same,Population Apoptotic (%),[7],97%
same,Population Fragmented Nuclei (%),[7],44%
same,Population Healthy Nuclei (%),[7],5%
same,Population Hoechst High Intensity Objects (%),[7],21%
same,Population Membrane Permeable-Phenotype (%),[7],100%
same,Population Mitochondria Different-Phenotype (%),[7],100%
same,Population Mitotic Cells (%),[7],2%
same,Population Normal (%),[7],78%
same,Population Pyknosed Nuclei (%),[7],49%
same,Population Tubulin-Different-Phenotype (%),[7],100%
same,Total Cell Count,[7],149
same,Population Apoptotic (%),[8],100%
same,Population Fragmented Nuclei (%),[8],12%
same,Population Healthy Nuclei (%),[8],24%
same,Population Hoechst High Intensity Objects (%),[8],25%
same,Population Membrane Permeable-Phenotype (%),[8],94%
same,Population Mitochondria Different-Phenotype (%),[8],88%
same,Population Mitotic Cells (%),[8],0%
same,Population Normal (%),[8],74%
same,Population Pyknosed Nuclei (%),[8],62%
same,Population Tubulin-Different-Phenotype (%),[8],88%
same,Total Cell Count,[8],34
same,Population Apoptotic (%),[9],28%
same,Population Fragmented Nuclei (%),[9],10%
same,Population Healthy Nuclei (%),[9],58%
same,Population Hoechst High Intensity Objects (%),[9],8%
same,Population Membrane Permeable-Phenotype (%),[9],6%
same,Population Mitochondria Different-Phenotype (%),[9],11%
same,Population Mitotic Cells (%),[9],72%
same,Population Normal (%),[9],91%
same,Population Pyknosed Nuclei (%),[9],30%
same,Population Tubulin-Different-Phenotype (%),[9],10%
same,Total Cell Count,[9],211
same,Population Apoptotic (%),[10],22%
same,Population Fragmented Nuclei (%),[10],21%
same,Population Healthy Nuclei (%),[10],54%
same,Population Hoechst High Intensity Objects (%),[10],13%
same,Population Membrane Permeable-Phenotype (%),[10],5%
same,Population Mitochondria Different-Phenotype (%),[10],10%
same,Population Mitotic Cells (%),[10],77%
same,Population Normal (%),[10],86%
same,Population Pyknosed Nuclei (%),[10],24%
same,Population Tubulin-Different-Phenotype (%),[10],15%
same,Total Cell Count,[10],76
same,Population Apoptotic (%),[11],92%
same,Population Fragmented Nuclei (%),[11],50%
same,Population Healthy Nuclei (%),[11],2%
same,Population Hoechst High Intensity Objects (%),[11],22%
same,Population Membrane Permeable-Phenotype (%),[11],50%
same,Population Mitochondria Different-Phenotype (%),[11],100%
same,Population Mitotic Cells (%),[11],7%
same,Population Normal (%),[11],77%
same,Population Pyknosed Nuclei (%),[11],46%
same,Population Tubulin-Different-Phenotype (%),[11],100%
same,Total Cell Count,[11],177
same,Population Apoptotic (%),[12],100%
same,Population Fragmented Nuclei (%),[12],31%
same,Population Healthy Nuclei (%),[12],41%
same,Population Hoechst High Intensity Objects (%),[12],30%
same,Population Membrane Permeable-Phenotype (%),[12],92%
same,Population Mitochondria Different-Phenotype (%),[12],89%
same,Population Mitotic Cells (%),[12],0%
same,Population Normal (%),[12],69%
same,Population Pyknosed Nuclei (%),[12],26%
same,Population Tubulin-Different-Phenotype (%),[12],92%
same,Total Cell Count,[12],43

# Reference: ChEMBL document CHEMBL4689842, “EUbOPEN Chemogenomics Library wave 1” (2021)
